According to ChEMBL document CHEMBL1142075, “Two-year assessment of entecavir resistance in Lamivudine-refractory hepatitis B virus patients reveals different clinical outcomes depending on the resistance substitutions present” (Antimicrob Agents Chemother, 2007):

What was measured:
Hepatitis B virus [1] = experiment: Inhibition of HBV replication with RT V27A substitution and L180M, M204V background from Lamivudine refractory patient transfected into HepG2 cells; format: functional
Method in brief: (§1)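 HepG2 cells bulk-transfected with full-length HBV phenotyping plasmids cloned from patient isolates, then seeded into wells with compound titration. DMSO vehicle controls and cloned lab wild-type HBV run in parallel each experiment. At 5 days posttransfection, released virions stripped with Nonidet P-40, captured from medium with anti-HBV core antibody, and extracellular replicated virus quantitated. EC50 = concentration giving 50% inhibition.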

Hepatitis B virus [2] = experiment: Inhibition of HBV replication with RT L80V substitution and L180M, M204V background from Lamivudine refractory patient transfected into HepG2 cells; format: functional, organism-based; method in brief: as §1
Hepatitis B virus [3] = experiment: Inhibition of HBV replication with RT A200V substitution and M204I background from Lamivudine refractory patient transfected into HepG2 cells; format: functional, organism-based; method in brief: as §1
Hepatitis B virus [4] = experiment: Inhibition of HBV replication with RT A200V substitution and L180M, M204I background from Lamivudine refractory patient transfected into HepG2 cells; format: functional, organism-based; method in brief: as §1
Hepatitis B virus [5] = experiment: Inhibition of HBV replication with RT M309L substitution from Lamivudine refractory patient transfected into HepG2 cells; format: functional, organism-based; method in brief: as §1
Hepatitis B virus [6] = experiment: Inhibition of HBV replication with RT A181T substitution and V173L, L180M, M204V background from Lamivudine refractory patient transfected into HepG2 cells
Hepatitis B virus [7] = experiment: Inhibition of HBV replication with RT D263G substitution from Lamivudine refractory patient transfected into HepG2 cells; format: functional, organism-based; method in brief: as §1
Hepatitis B virus [8] = experiment: Inhibition of HBV replication with RT V224A substitution and V173L, L180M, M204V background from Lamivudine refractory patient transfected into HepG2 cells; format: functional; method in brief: as §1
Hepatitis B virus [9] = experiment: Inhibition of HBV replication with RT I53F substitution and V173F, L180M, M204V background from Lamivudine refractory patient transfected into HepG2 cells; format: functional, organism-based; method in brief: as §1
Hepatitis B virus [10] = experiment: Inhibition of HBV replication with RT G295S substitution and L80I, M204I background from Lamivudine refractory patient transfected into HepG2 cells; format: functional; method in brief: as §1
Hepatitis B virus [11] = experiment: Inhibition of HBV replication with RT S78T substitution from Lamivudine refractory patient transfected into HepG2 cells; format: functional, organism-based; method in brief: as §1
Hepatitis B virus [12] = experiment: Inhibition of HBV replication with RT Q267Stop substitution and L180M, M204V background from Lamivudine refractory patient transfected into HepG2 cells; format: functional; method in brief: as §1
Hepatitis B virus [13] = experiment: Inhibition of HBV replication with RT L80I substitution and L180M, M204I background from Lamivudine refractory patient transfected into HepG2 cells; format: functional, organism-based; method in brief: as §1
Hepatitis B virus [14] = experiment: Inhibition of HBV replication with RT K168E substitution and M204I background from Lamivudine refractory patient transfected into HepG2 cells; format: functional; method in brief: as §1
Hepatitis B virus [15] = experiment: Inhibition of HBV replication with RT L229W substitution and L180M, M204V background from Lamivudine refractory patient transfected into HepG2 cells; format: functional, organism-based; method in brief: as §1
Hepatitis B virus [16] = experiment: Inhibition of HBV replication with RT L228P substitution and M204I background from Lamivudine refractory patient transfected into HepG2 cells; format: functional; method in brief: as §1
Hepatitis B virus [17] = experiment: Inhibition of HBV replication with RT A200V substitution from Lamivudine refractory patient transfected into HepG2 cells; format: functional, organism-based; method in brief: as §1
Hepatitis B virus [18] = experiment: Inhibition of HBV replication with RT C188S substitution and L80I, L180T, M204V background from Lamivudine refractory patient transfected into HepG2 cells; format: functional, organism-based; method in brief: as §1

C=C1[C@H](CO)[C@@H](O)C[C@@H]1n1cnc2c(=O)[nH]c(N)nc21.O [ENTECAVIR]
Inhibition (Hepatitis B virus [1]): <10% | EC50 (Hepatitis B virus [2]): 11 nM | EC50 (Hepatitis B virus [3]): 33 nM | EC50 (Hepatitis B virus [4]): 10.2 nM | EC50 (Hepatitis B virus [5]): 4 nM | EC50 (Hepatitis B virus [6]): 14.2 nM | EC50 (Hepatitis B virus [7]): 5.8 nM | Inhibition (Hepatitis B virus [8]): <10% | EC50 (Hepatitis B virus [9]): 22.3 nM | Inhibition (Hepatitis B virus [10]): <10% | EC50 (Hepatitis B virus [11]): 2.4 nM | Inhibition (Hepatitis B virus [12]): <10% | EC50 (Hepatitis B virus [13]): 45.3 nM | Inhibition (Hepatitis B virus [14]): <10% | EC50 (Hepatitis B virus [15]): 32.9 nM | Inhibition (Hepatitis B virus [16]): <10% | EC50 (Hepatitis B virus [17]): 7.6 nM | EC50 (Hepatitis B virus [18]): 31.2 nM
